Measurements gathered from unrelated publications.
Protocols differ between the studies behind these lines.
Target: MAP kinase-interacting serine/threonine-protein kinase 2 (MKNK2, Homo sapiens, UniProt Q9HBH9)

Structure (SMILES)	read-out	mode	method	tested at	measurement	result
Cn1cncc1[C@](O)(COc1ccc(C#N)cc1-c1ccc(OC(F)(F)F)cc1)c1ccc(C#N)cc1	cell-free assay		competition with immobilised ligand	1 µM	remaining binding	85%
CC(C)(C)c1cc(C=C(C#N)C#N)cc(Br)c1O	enzyme activity	inhibitor		0.5 µM	remaining activity	100%
N#CC1(c2ccccn2)CCN(Cc2cc(C(=O)O)c(=O)n3ccccc23)CC1	cell-free assay		competition with immobilised ligand	1 µM	remaining binding	85%
O=c1[nH]c2ccccc2n1C1CCN(Cc2ccc(-c3[nH]c4cc5ncnc5cc4nc3-c3ccccc3)cc2)CC1	cell-free assay			0.5 µM	remaining signal	98.7%
COc1ncccc1-c1cnn2ccc(N3CCN(C(=O)OC(C)C)CC3)nc12	binding		competition with immobilised ligand	1 µM	remaining binding	100%
C#Cc1n[nH]c2c(-c3cn([C@@H](C)c4ccccc4)c(=O)[nH]c3=O)cc(F)cc12	enzyme activity	inhibitor		0.1 µM	inhibition	-7.9%
Nc1ncc(-c2nc(N3CCOCC3)nc(N3CCOCC3)n2)c(C(F)F)n1	binding		competition with immobilised ligand	10 µM	remaining binding	56%
Cc1nn(C)cc1-c1nc2c(N3CCN(Cc4ccc(Cl)cc4)CC3)c(Cl)cnc2[nH]1	binding		competition with immobilised ligand	1 µM	remaining binding	46%
C#Cc1n[nH]c2c(-c3cn(C(C)c4ccccn4)c(=O)[nH]c3=O)cc(F)cc12 (stereo not shown)	enzyme activity	inhibitor		1 µM	inhibition	9.9%
COc1cc(Nc2ncc(F)c(Nc3ccc4c(n3)NC(=O)C(C)(C)O4)n2)cc(OC)c1OC	binding		competition with immobilised ligand	10 µM	inhibition	100%
